Measured values gathered from unrelated publications.
Each line is one published result; the experiments were not run side by side.
Target: Casein kinase I isoform gamma-3 (CSNK1G3, Homo sapiens, UniProt Q9Y6M4)

SMILES | observed | method | concentration | remaining binding [%]
Nc1ncc2c(n1)-c1c([nH]c3ccc(C#CC4CC4)cc13)CCCC2 | binding | competition with immobilised ligand | 1 µM | 93
CCN1CCN(Cc2ccc(C(=O)Nc3ccc(C)c(Oc4ccc5c(c4)CC(=O)N5)c3)cc2C(F)(F)F)CC1 | binding | competition with immobilised ligand | 1 µM | 100
N#Cc1ccc(Nc2ccc3[nH]c(=O)[nH]c3c2)c(Cl)c1 | cell-free assay | competition with immobilised ligand | 1 µM | 99
C[C@@H]1CCN(c2nccc(-c3cnn4ncccc34)n2)C1 | binding |  | 1 µM | 65
CNCc1ccccc1-c1csc([C@H](C)Nc2nc(C)nc3cc(OC)c(OC)cc23)c1 | cell-free assay | competition with immobilised ligand | 1 µM | 93
O=C(c1ccc(Nc2ncc(Cl)c(-c3ccc(Cl)s3)n2)cc1)N1CCC(N2CCCC2)CC1 | binding | competition with immobilised ligand | 1 µM | 100
CN(C)c1nccc(-c2cnn3ncccc23)n1 | binding |  | 1 µM | 82
COc1cnc(Nc2cccc(S(N)(=O)=O)c2)nc1N1CCN(c2ccccc2)CC1 | binding | competition with immobilised ligand | 1 µM | 100
O=C(NCc1ncc(C(F)(F)F)cc1Cl)c1ccc2c(c1)C1(CCS(=O)(=O)CC1)[C@H](C1CC1)N2S(=O)(=O)c1ccc(F)cc1 | cell-free assay | competition with immobilised ligand | 1 µM | 100
O=C(NCCCN1CCOCC1)c1ccc(Nc2ncc(Cl)c(-c3ccc(Cl)s3)n2)cc1 | binding | competition with immobilised ligand | 1 µM | 100
CCOCCn1cc(C(=O)Nc2ccc(-n3nc(-c4cccnc4)cc3C(F)(F)F)cn2)ccc1=O | cell-free assay | competition with immobilised ligand | 1 µM | 100
Cc1cnc(Nc2ccc(C(=O)N3CCC(N4CCCC4)CC3)cc2)nc1-c1cc2ccccc2s1 | binding | competition with immobilised ligand | 1 µM | 100
CC1CCCN1c1nccc(-c2cnn3ncccc23)n1 (centres unmarked) | binding |  | 1 µM | 100
O=C(Nc1c[nH]nc1C(=O)NC1CCNCC1)c1cc(F)cc(F)c1 | binding | competition with immobilised ligand | 1 µM | 98
COc1ccnn2ncc(-c3ccnc(N(C)C)n3)c12 | binding |  | 1 µM | 97
c1cncc(-c2cccc(Nc3nccc(NC4CCCCC4)n3)c2)c1 | binding | competition with immobilised ligand | 10 µM | 100
CC(=O)N1CCC(c2ccc(C(=O)NC3=NCCN3)cc2C(F)(F)F)CC1 | cell-free assay | competition with immobilised ligand | 1 µM | 100
N[C@@H]1CCN(c2nccc(-c3cnn4ncccc34)n2)C1 | binding |  | 1 µM | 100
CS(=O)(=O)N1CCCC(NC(=O)[C@H](CCC2CCCCC2)NC(=O)c2ccc(CNc3ncnc4c3nnn4-c3ccccc3)cc2)C1 (some centres unmarked) | cell-free assay | competition with immobilised ligand | 0.1 µM | 100
CN(CCCC(F)(F)F)c1nccc(-c2cnn3ncccc23)n1 | binding |  | 1 µM | 100
